Tests used:
Rattus norvegicus [1] = assay: Effect on Serum triglceride levels on Holtzman rats at a dose of 10 (mg/kg)/day after 14 days; format: functional
Method in brief: (§1)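 Holtzman male rats (~200 g) dosed orally by intubation needle daily for 16 days, drug suspended in 1% carboxymethylcellulose; n = 6; vehicle control. Tail-vein serum cholesterol on days 9 and 16 by modified Liebermann–Burchard reaction; day-14 serum triglyceride by commercial kit; % control.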

Mus musculus [2] = assay: In vivo effect on CF1 male mouse on Lipid content after 16 days at a dose of 10 (mg/kg)/day
Mus musculus [3] = assay: Effect on Serum cholesterol levels on CF1 male mice at a dose of 20 (mg/kg)/day after 16 days; format: functional
Method in brief: (§2)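 CF1 male mice (~25 g), drug suspended in 1% carboxymethylcellulose in water, given ip daily for 16 days; n = 6; vehicle control. Tail-vein blood on days 9 and 16, serum cholesterol by modified Liebermann–Burchard reaction; day-14 serum triglyceride by commercial kit; expressed as % control.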

Mus musculus [4] = assay: In vitro effect on CF1 male mouse on HMGCoA reductase after 16 days at a dose of 10 (mg/kg)/day; format: functional
Method in brief: (§3)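 In vivo enzyme study. CF₁ male mice were dosed ip for 16 days in 1% CMC, and liver was homogenised to 10% in 0.25 M sucrose with 0.001 M EDTA. Enzymes assayed: acetyl-CoA synthetase as hydroxamate at 540 nm after 30 min at 37 °C; HMG CoA reductase with [1-¹⁴C]acetate in 9000g supernatant for 60 min at 37 °C; fatty acid synthetase with [2-¹⁴C]malonyl-CoA; acyltransferase with [³H]glycerol 3-phosphate and microsomes for 10 min; phosphatidate phosphohydrolase as released phosphate at 820 nm after 30 min. N = 6; reported as % control.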

Mus musculus [5] = assay: In vitro effect on CF1 male mouse on Fatty acid synthetase after 16 days at a dose of 60 (mg/kg)/day; format: functional; method in brief: as §3
Mus musculus [6] = assay: Effect on cholesterol from CF1 male mice after 16 days at a dose of 20 (mg/kg/day); format: functional
Method in brief: (§4)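 CF1 male mice dosed ip for 16 days at 10–60 (mg/kg)/day; liver taken and 10% homogenate made in 0.25 M sucrose + 0.001 M EDTA; aliquot extracted by Folch and Bligh–Dyer methods, mg lipid weighed, cholesterol measured by Liebermann–Burchard method; n = 6; % of 1% CMC control.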

Mus musculus [7] = species on record: Mus musculus; assay: In vitro effect on CF1 male mouse on Ac-CoA carboxylase; format: functional
Method in brief: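 In vitro test on 10% CF₁ male mouse liver homogenate (0.25 M sucrose, 0.001 M EDTA) with 2.5 μmol test drug. Assays: acetyl-CoA synthetase and citrate lyase as hydroxamate at 540 nm, 30 min, 37 °C; citrate exchange from [¹⁴C]citrate-loaded mitochondria after 10 min with drug; side-chain oxidation by ¹⁴CO₂ from [26-¹⁴C]cholesterol, 18 h, 37 °C; acetyl-CoA carboxylase by [¹⁴C]bicarbonate fixation after 30 min polymerization then 30 min at 37 °C.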

Rattus norvegicus [8] = assay: Effect on very low density Protein Holtzman rats after 14 days administration; format: functional
Method in brief: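 Holtzman male rats (~400 g) received drug at 20 (mg/kg)/day for 14 days. On day 14, blood was collected from the abdominal aorta and serum was separated by centrifugation at 3500 rpm. Lipid content of the lipoprotein fractions was then determined.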

Mus musculus [9] = species on record: Mus musculus; assay: In vitro effect on CF1 male mouse on phosphatidate phosphohydrolase; format: functional
Mus musculus [10] = assay: Effect on neutral lipids from CF1 male mice after 16 days at a dose of 10 (mg/kg/day); format: functional
Method in brief: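 Dosing was ip in CF₁ male mice (~25 g) for 16 days, with compound suspended in 1% carboxymethylcellulose. Liver was then taken and homogenised to 10% in 0.25 M sucrose with 0.001 M EDTA. Lipid was extracted from a 2 mL aliquot by the Folch and Bligh–Dyer methods and total mg of lipid was weighed. Cholesterol (Liebermann–Burchard), triglycerides (kit), neutral lipids and phospholipids were then measured; N = 6; reported as % of vehicle control.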

Mus musculus [11] = assay: In vitro effect on CF1 male mouse on Fatty acid synthetase after 16 days at a dose of 40 (mg/kg)/day; format: functional; method in brief: as §3
Mus musculus [12] = assay: Effect on Serum cholesterol levels on CF1 male mice at a dose of 100 (mg/kg)/day after 9 days; format: functional; method in brief: as §2
Mus musculus [13] = assay: Effect on cholesterol from CF1 male mice after 16 days at a dose of 60 (mg/kg/day); format: functional; method in brief: as §4
Mus musculus [14] = species on record: Mus musculus; assay: Effect on Serum triglceride levels on Hyperlipidemic induced mice After 2-week diet; format: functional
Method in brief: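 Mice fed atherogenic diet for 2 weeks to raise serum lipids, then given drug at 20 (mg/kg)/day ip for a further 2 weeks; serum cholesterol and triglyceride measured after the diet and after 14 days dosing; n = 6; compared with 1% CMC and diet-only controls; % control.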

Mus musculus [15] = assay: Effect on Serum triglceride levels on CF1 male mice at a dose of 100 (mg/kg)/day after 14 days; format: functional; method in brief: as §2
Mus musculus [16] = assay: In vivo effect on CF1 male mouse on Lipid content after 16 days at a dose of 40 (mg/kg)/day
Rattus norvegicus [17] = assay: Effect on Serum cholesterol levels on Holtzman rats at a dose of 10 (mg/kg)/day after 16 days; format: functional; method in brief: as §1
Mus musculus [18] = assay: Effect on Serum triglyceride levels on CF1 male mice at a dose of 20 (mg/kg)/day after 14 days; format: functional; method in brief: as §2
Mus musculus [19] = assay: In vitro effect on CF1 male mouse on phosphatidate phosphohydrolase after 16 days at a dose of 20 (mg/kg)/day; format: functional; method in brief: as §3
Mus musculus [20] = assay: In vitro effect on CF1 male mouse on HMGCoA reductase after 16 days at a dose of 40 (mg/kg)/day; format: functional; method in brief: as §3
Mus musculus [21] = assay: Effect on cholesterol from CF1 male mice after 16 days at a dose of 40 (mg/kg/day); format: functional; method in brief: as §4
Rattus norvegicus [22] = assay: Effect on Serum cholesterol levels on Holtzman rats at a dose of 20 (mg/kg)/day after 9 days; format: functional; method in brief: as §1
Mus musculus [23] = assay: Effect on mg of lipid from CF1 male mice after 16 days at a dose of 40 (mg/kg/day); format: functional; method in brief: as §4
Rattus norvegicus [24] = assay: Effect on cholesterol chylomicrons Holtzman rats after 14 days administration; format: functional
Method in brief: (§5)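 Holtzman male rats (~400 g) given drug at 20 (mg/kg)/day for 14 days; on day 14 blood taken from the abdominal aorta and serum separated by centrifugation at 3500 rpm; lipid and protein content of the lipoprotein fractions measured.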

Rattus norvegicus [25] = assay: Effect on low density Protein Holtzman rats after 14 days administration; format: functional; method in brief: as §5
Rattus norvegicus [26] = assay: Effect on Serum cholesterol levels on Holtzman rats at a dose of 10 (mg/kg)/day after 9 days; format: functional; method in brief: as §1
Rattus norvegicus [27] = assay: Effect on Chylomicrons of Protein Holtzman rats after 14 days administration; format: functional; method in brief: as §5
Mus musculus [28] = assay: In vitro effect on CF1 male mouse on phosphatidate phosphohydrolase after 16 days at a dose of 40 (mg/kg)/day; format: functional
Method in brief: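 CF1 male mice dosed ip daily for 16 days, drug suspended in 1% carboxymethylcellulose; liver taken as 10% homogenate in 0.25 M sucrose + 0.001 M EDTA. Phosphatidate phosphohydrolase measured as inorganic phosphate released from phosphatidic acid after 30 min, developed with ascorbic acid/ammonium molybdate, read at 820 nm. Expressed as % of 1% CMC vehicle control; N = 6.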

Mus musculus [29] = assay: Effect on cholesterol from CF1 male mice after 16 days at a dose of 10 (mg/kg/day); format: functional; method in brief: as §4

CC(=O)c1ccccc1N1C(=O)c2ccccc2C1=O
Control (Rattus norvegicus [1]): 76%
Control (Mus musculus [2]): 84%
Serum cholesterol (% of control) (Mus musculus [3]): 43%
Control (Mus musculus [4]): 98%
Control (Mus musculus [5]): 100%
Control (Mus musculus [6]): 73%
Control (Mus musculus [7]): 35%
Control (Rattus norvegicus [8]): 66%
Control (Mus musculus [9]): 65%
Control (Mus musculus [10]): 36%
Control (Mus musculus [11]): 94%
Control (Mus musculus [12]): 42%
Control (Mus musculus [13]): 82%
Control (Mus musculus [14]): 131%
Control (Mus musculus [15]): 59%
Control (Mus musculus [16]): 80%
Control (Rattus norvegicus [17]): 54%
Control (Mus musculus [18]): 56%
Control (Mus musculus [19]): 68%
Control (Mus musculus [20]): 84%
Control (Mus musculus [21]): 71%
Control (Rattus norvegicus [22]): 76%
Control (Mus musculus [23]): 80%
Control (Rattus norvegicus [24]): 64%
Control (Rattus norvegicus [25]): 95%
Control (Rattus norvegicus [26]): 66%
Control (Rattus norvegicus [27]): 91%
Control (Mus musculus [28]): 54%
Control (Mus musculus [29]): 73%
